Key:
[1] = tested on: Chenopodium album; assay: Post-emergence herbicidal activity against Chenopodium album assessed as growth inhibition at 7.5 g.a.i./ha applied at two-leaf stage measured after 15 days; assay type: functional; details: 360 h, read-out: GI
Procedure, shortened: (§1)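 Pot-grown weeds sown 5 mm deep in greenhouse clay soil (pH 6.5, 1.7% organic matter, CEC 12.9 cmol/kg) at 22-25 °C. Stock diluted with water and sprayed post-emergence: dicots at 2-leaf stage, monocots at 1-leaf stage. Untreated and DMF solvent controls were included. % growth inhibition was scored visually versus untreated controls after 15 days. Triplicates averaged.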

[2] = tested on: Chenopodium album; assay: Pre-emergence herbicidal activity against Chenopodium album assessed as growth inhibition at 7.5 g.a.i./ha applied 24 hr after seeds were sown measured after 15 days; assay type: functional; details: read-out: GI
Procedure, shortened: (§2)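 Weeds sown 5 mm deep in pots of greenhouse clay soil (pH 6.5, 37.5% clay, CEC 12.9 cmol/kg) and grown at 22-25 °C. Water-diluted formulation was applied pre-emergence 24 h after sowing. Untreated and DMF solvent controls were included. Growth inhibition was visually rated in % against untreated controls after 15 days, as the mean of triplicates.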

[3] = tested on: Chenopodium album; assay: Post-emergence herbicidal activity against Chenopodium album assessed as growth inhibition at 37.5 g.a.i./ha applied at two-leaf stage measured after 15 days; assay type: functional; details: 360 h, read-out: GI; procedure, shortened: as §1
[4] = tested on: Triticum aestivum; assay: (§3) Phytotoxicity against Triticum aestivum (wheat) assessed as growth inhibition at 75 g.a.i/ha pre-emergent application measured after 15 days by greenhouse crop selectivity assay; assay type: organism-based; details: in vivo, other, 360 h
Procedure, shortened: (§4)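 Pre-emergence greenhouse crop selectivity test on pot-grown plants in clay soil (pH 6.5, 1.7% organic matter, 37.5% clay, CEC 12.9 cmol/kg). Stock solutions were diluted with water and applied at 300, 150, 75 or 37.5 g a.i./ha, in triplicate. After 15 days, phytotoxicity was scored visually against untreated controls as % crop growth inhibition, averaged over the triplicates.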

[5] = tested on: Glycine max; assay: Phytotoxicity against Glycine max (soybean) assessed as growth inhibition at 75 g.a.i/ha pre-emergent application measured after 15 days by greenhouse crop selectivity assay; assay type: organism-based; details: in vivo, other, 360 h; procedure, shortened: as §4
[6] = tested on: Brassica rapa subsp. oleifera; assay: Phytotoxicity against Brassica rapa subsp. oleifera assessed as growth inhibition at 7.5 to 60 g.a.i/ha post-emergent application measured after 15 days by greenhouse crop selectivity assay; assay type: organism-based; details: in vivo, other, 360 h
Procedure, shortened: (§5)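 Postemergence crop selectivity test on pot-grown plants in a greenhouse, in clay soil (pH 6.5, 1.7% organic matter, CEC 12.9 cmol/kg). Stock was diluted with water and sprayed at 60, 30, 15 or 7.5 g a.i./ha, in triplicate. Growth inhibition was rated visually against untreated controls after 15 days and given as the triplicate mean percentage.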

[7] = tested on: Zea mays; assay: Phytotoxicity against Zea mays (maize) assessed as growth inhibition at 37.5 g.a.i/ha pre-emergent application measured after 15 days by greenhouse crop selectivity assay; assay type: organism-based; details: in vivo, other, 360 h; procedure, shortened: as §4
[8] = tested on: Amaranthus spinosus; assay: Pre-emergence herbicidal activity against Amaranthus spinosus assessed as growth inhibition at 7.5 g.a.i./ha applied 24 hr after seeds were sown measured after 15 days; assay type: functional; details: read-out: GI; procedure, shortened: as §2
[9] = tested on: Digitaria sanguinalis; assay: Pre-emergence herbicidal activity against Digitaria sanguinalis (hairy crabgrass) assessed as growth inhibition at 75 g.a.i./ha applied 24 hr after seeds were sown measured after 15 days; assay type: functional; details: read-out: GI; procedure, shortened: as §2
[10] = tested on: Digitaria sanguinalis; assay: Post-emergence herbicidal activity against Digitaria sanguinalis (hairy crabgrass) assessed as growth inhibition at 37.5 g.a.i./ha applied at one-leaf stage measured after 15 days; assay type: functional; details: 360 h, read-out: GI; procedure, shortened: as §1
[11] = Phytotoxicity against Triticum aestivum (wheat) assessed as growth inhibition at 300 g.a.i/ha pre-emergent application measured after 15 days by greenhouse crop selectivity assay; assay type: organism-based; details: in vivo, read-out: GI; procedure, shortened: as §4
[12] = tested on: Arachis hypogaea; assay: Phytotoxicity against Arachis hypogaea (peanut) assessed as growth inhibition at 300 g.a.i/ha pre-emergent application measured after 15 days by greenhouse crop selectivity assay; assay type: organism-based; details: in vivo, other, 360 h; procedure, shortened: as §4
[13] = tested on: Abutilon theophrasti; assay: Post-emergence herbicidal activity against Abutilon theophrasti (velvetleaf) assessed as growth inhibition at 7.5 g.a.i./ha applied at two-leaf stage measured after 15 days; assay type: functional; details: 360 h, read-out: GI; procedure, shortened: as §1
[14] = tested on: Abutilon theophrasti; assay: Pre-emergence herbicidal activity against Abutilon theophrasti (velvetleaf) assessed as growth inhibition at 15 g.a.i./ha applied 24 hr after seeds were sown measured after 15 days; assay type: functional; details: read-out: GI; procedure, shortened: as §2
[15] = tested on: Glycine max; assay: Phytotoxicity against Glycine max (soybean) assessed as growth inhibition at 7.5 to 60 g.a.i/ha post-emergent application measured after 15 days by greenhouse crop selectivity assay; assay type: organism-based; details: in vivo, other, 360 h; procedure, shortened: as §5
[16] = tested on: Echinochloa crus-galli; assay: Post-emergence herbicidal activity against Echinochloa crus-galli (barnyard grass) assessed as growth inhibition at 37.5 g.a.i./ha applied at one-leaf stage measured after 15 days; assay type: functional; details: 360 h, read-out: GI; procedure, shortened: as §1
[17] = tested on: Gossypium; assay: Phytotoxicity against Gossypium (cotton) assessed as growth inhibition at 150 g.a.i/ha pre-emergent application measured after 15 days by greenhouse crop selectivity assay; assay type: organism-based; details: in vivo, other, 360 h; procedure, shortened: as §4
[18] = tested on: Digitaria sanguinalis; assay: Post-emergence herbicidal activity against Digitaria sanguinalis(hairy crabgrass) assessed as growth inhibition at 15 g.a.i./ha applied at one-leaf stage measured after 15 days; assay type: functional; details: 360 h, read-out: GI; procedure, shortened: as §1
[19] = tested on: Amaranthus spinosus; assay: Post-emergence herbicidal activity against Amaranthus spinosus assessed as growth inhibition at 37.5 g.a.i./ha applied at two-leaf stage measured after 15 days; assay type: functional; details: 360 h, read-out: GI; procedure, shortened: as §1
[20] = tested on: Setaria viridis; assay: Pre-emergence herbicidal activity against Setaria viridis (green foxtail) assessed as growth inhibition at 75 g.a.i./ha applied 24 hr after seeds were sown measured after 15 days; assay type: functional; details: read-out: GI
Procedure, shortened: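 Preliminary pre-emergence screen at a single rate of 75 g a.i./ha. Stock diluted with water and sprayed on greenhouse pots 24 h after seeds were sown 5 mm deep in clay soil (pH 6.5, 1.7% organic matter); grown at 22-25 °C. Untreated and DMF solvent controls included; triplicate. Visual % growth inhibition vs untreated after 15 days, averaged and banded (>80% top band).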

[21] = tested on: Echinochloa crus-galli; assay: Pre-emergence herbicidal activity against Echinochloa crus-galli (barnyard grass) assessed as growth inhibition at 15 g.a.i./ha applied 24 hr after seeds were sown measured after 15 days; assay type: functional; details: read-out: GI; procedure, shortened: as §2
[22] = tested on: Zea mays; assay: (§6) Phytotoxicity against Zea mays (maize) assessed as growth inhibition at 300 g.a.i/ha pre-emergent application measured after 15 days by greenhouse crop selectivity assay; assay type: organism-based; details: in vivo, other, 360 h; procedure, shortened: as §4
[23] = tested on: Gossypium; assay: Phytotoxicity against Gossypium (cotton) assessed as growth inhibition at 75 g.a.i/ha pre-emergent application measured after 15 days by greenhouse crop selectivity assay; assay type: organism-based; details: in vivo, other, 360 h; procedure, shortened: as §4
[24] = tested on: Zea mays; assay: Phytotoxicity against Zea mays (maize) assessed as growth inhibition at 75 g.a.i/ha pre-emergent application measured after 15 days by greenhouse crop selectivity assay; assay type: organism-based; details: in vivo, other, 360 h; procedure, shortened: as §4
[25] = tested on: Digitaria sanguinalis; assay: Pre-emergence herbicidal activity against Digitaria sanguinalis (hairy crabgrass) assessed as growth inhibition at 7.5 g.a.i./ha applied 24 hr after seeds were sown measured after 15 days; assay type: functional; details: read-out: GI; procedure, shortened: as §2
[26] = tested on: Chenopodium album; assay: Post-emergence herbicidal activity against Chenopodium album assessed as growth inhibition at 15 g.a.i./ha applied at two-leaf stage measured after 15 days; assay type: functional; details: 360 h, read-out: GI; procedure, shortened: as §1
[27] = tested on: Arachis hypogaea; assay: Phytotoxicity against Arachis hypogaea (peanut) assessed as growth inhibition at 37.5 g.a.i/ha pre-emergent application measured after 15 days by greenhouse crop selectivity assay; assay type: organism-based; details: in vivo, other, 360 h; procedure, shortened: as §4
[28] = as §3; assay type: organism-based; details: in vivo, 75 g.a.i/ha, read-out: GI; procedure, shortened: as §4
[29] = Phytotoxicity against Oryza sativa (rice) assessed as growth inhibition at 37.5 g.a.i/ha pre-emergent application measured after 15 days by greenhouse crop selectivity assay; assay type: organism-based, L.; details: in vivo, 37.5 g.a.i/ha, read-out: GI; procedure, shortened: as §4
[30] = as §6; assay type: organism-based; details: in vivo, 300 g.a.i/ha, read-out: GI; procedure, shortened: as §4

Row | Compound | inhibition of growth at 7.5 g/ha [1] [%] | inhibition of growth at 7.5 g/ha [2] [%] | inhibition of growth at 37.5 g/ha [3] [%] | growth inhibition (GI) [5] | Activity [6] | growth inhibition (GI) [7] | inhibition of growth at 7.5 g/ha [8] [%] | inhibition of growth at 75 g/ha [9] [%] | inhibition of growth at 37.5 g/ha [10] [%] | inhibition at 360 h [11] [%] | growth inhibition (GI) [12] | inhibition of growth at 7.5 g/ha [13] [%] | inhibition of growth at 15 g/ha [14] [%] | Activity [15] | inhibition of growth at 37.5 g/ha [16] [%] | growth inhibition (GI) [17] | inhibition of growth at 15 g/ha [18] [%] | inhibition of growth at 37.5 g/ha [19] [%] | inhibition of growth at 75 g/ha [20] [%] | inhibition of growth at 15 g/ha [21] [%] | also measured
1 | CCOC(=O)C(CC)N1C(=O)C(C)Oc2cc(F)c(N3C(=O)C4=C(CCCC4)C3=O)cc21 (stereo not given) | 100 | 100 | 100 | Not Active | Toxic | Not Active | 100 | > 80 | 70 | > 10 | Not Active | 100 | 40 | Toxic | 50 | Not Active | 50 | 100 | > 80 | 0 | growth inhibition (GI) [4]: Not Active; growth inhibition (GI) [22]: Not Active; growth inhibition (GI) [23]: Not Active; growth inhibition (GI) [24]: Not Active; inhibition of growth at 7.5 g/ha [25]: 0%; inhibition of growth at 15 g/ha [26]: 100%; growth inhibition (GI) [27]: Not Active
2 | COC(=O)C(C)N1C(=O)C(C)Oc2cc(F)c(N3C(=O)C4=C(CCCC4)C3=O)cc21 (stereo not given) | 100 | 100 | 100 | Not Active | Toxic | Not Active | 100 | > 80 | 60 | > 10 | Not Active | 100 | 60 | Toxic | 50 | Not Active | 20 | 100 | > 80 | 10 | inhibition at 360 h [28]: > 10%; inhibition at 360 h [29]: > 10%; inhibition at 360 h [30]: > 10%; growth inhibition (GI) [23]: Not Active; growth inhibition (GI) [24]: Not Active; inhibition of growth at 7.5 g/ha [25]: 0%; inhibition of growth at 15 g/ha [26]: 100%; growth inhibition (GI) [27]: Not Active

From ChEMBL document CHEMBL3045743, “Synthesis and herbicidal activity of isoindoline-1,3-dione substituted benzoxazinone derivatives containing a carboxylic ester group” (J Agric Food Chem, 2009)
